In PMC3180826 (ACS chemical neuroscience, 2010):
Where a chain is given by its changes, count along the chain named.

Legend:
rM1 E397V = molecular target: T1, rM1 E397V (Rattus norvegicus, UniProt P08482, E397V); test: Calcium mobilization, rM1 E397V mutant CHO-K1 cells; format: cell-based; details: compared with wt rM1
T1 sequence (P08482 1-460 E397V): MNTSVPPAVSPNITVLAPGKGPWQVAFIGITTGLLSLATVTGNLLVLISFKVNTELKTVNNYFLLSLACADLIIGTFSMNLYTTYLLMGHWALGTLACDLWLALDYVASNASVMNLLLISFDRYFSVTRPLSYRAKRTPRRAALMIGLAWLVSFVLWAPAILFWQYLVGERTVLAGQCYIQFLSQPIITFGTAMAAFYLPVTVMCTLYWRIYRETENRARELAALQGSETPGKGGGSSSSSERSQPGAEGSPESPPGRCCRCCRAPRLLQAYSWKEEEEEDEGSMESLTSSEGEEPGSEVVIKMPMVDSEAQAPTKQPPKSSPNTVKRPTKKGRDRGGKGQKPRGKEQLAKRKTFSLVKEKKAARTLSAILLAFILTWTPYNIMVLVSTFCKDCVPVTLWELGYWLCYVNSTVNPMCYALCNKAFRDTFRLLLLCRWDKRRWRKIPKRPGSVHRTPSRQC
Outline: (§1)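 CHO-K1 cells were transiently transfected overnight at 37 °C with 10 μg of mutant rat M1 cDNA in pcDNA3.1+ using Fugene 6, then plated for the calcium assay. They were loaded with 2 μM Fluo-4 AM for 1 h at 37 °C in HEPES/probenecid-buffered HBSS, pH 7.4. Test compound dose–response series were added at 19 s. Calcium mobilization was measured as fluorescence increase over basal.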

hM5 = molecular target: T2, hM5 (Homo sapiens, UniProt P08912); test: Calcium mobilization assay, agonist mode, M5; format: cell-based; details: up to 30 μM
T2 sequence (P08912 1-532): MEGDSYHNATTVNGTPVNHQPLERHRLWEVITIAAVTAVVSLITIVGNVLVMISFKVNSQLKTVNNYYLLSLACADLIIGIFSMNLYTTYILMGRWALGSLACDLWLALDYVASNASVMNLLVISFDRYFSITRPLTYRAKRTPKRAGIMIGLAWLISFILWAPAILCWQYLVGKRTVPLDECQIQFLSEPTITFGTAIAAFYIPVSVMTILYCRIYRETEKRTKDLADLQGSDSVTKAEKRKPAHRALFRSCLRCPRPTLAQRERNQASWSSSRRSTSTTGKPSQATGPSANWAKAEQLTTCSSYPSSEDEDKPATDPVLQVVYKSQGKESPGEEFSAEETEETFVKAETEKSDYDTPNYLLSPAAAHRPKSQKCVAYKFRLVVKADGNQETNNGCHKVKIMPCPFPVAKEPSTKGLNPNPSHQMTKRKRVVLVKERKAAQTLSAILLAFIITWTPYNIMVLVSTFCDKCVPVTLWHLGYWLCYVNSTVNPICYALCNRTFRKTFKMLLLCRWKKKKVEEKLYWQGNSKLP
Outline: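 CHO-K1 cells stably expressing hM2/Gqi5 or rM4/Gqi5 (6 × 10^4 cells/well), or hM3 or hM5 (5 × 10^4 cells/well), were cultured overnight at 37 °C in 5% CO2. Cells were loaded with 2 μM Fluo-4 AM for 1 h at 37 °C in HBSS with 20 mM HEPES and 2.5 mM probenecid, pH 7.4. Eight-point test compound concentration series were added at 19 s of a 130 s read. Calcium flux was read as fluorescence fold over basal.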

rM1 K392D = molecular target: T3, rM1 K392D (Rattus norvegicus, UniProt P08482, K392D); test: Calcium mobilization, rM1 K392D mutant CHO-K1 cells; format: cell-based; details: compared with wt rM1
T3 sequence (P08482 1-460 K392D): T1 sequence (P08482 1-460 E397V) with K392D, V397E
Outline: as §1

M4 = molecular target: T4, M4 (Rattus norvegicus, UniProt P08485); test: [3H]-NMS competition binding, M4 CHO membranes; details: concentrations well above those required to fully activate M1
T4 sequence (P08485 1-478): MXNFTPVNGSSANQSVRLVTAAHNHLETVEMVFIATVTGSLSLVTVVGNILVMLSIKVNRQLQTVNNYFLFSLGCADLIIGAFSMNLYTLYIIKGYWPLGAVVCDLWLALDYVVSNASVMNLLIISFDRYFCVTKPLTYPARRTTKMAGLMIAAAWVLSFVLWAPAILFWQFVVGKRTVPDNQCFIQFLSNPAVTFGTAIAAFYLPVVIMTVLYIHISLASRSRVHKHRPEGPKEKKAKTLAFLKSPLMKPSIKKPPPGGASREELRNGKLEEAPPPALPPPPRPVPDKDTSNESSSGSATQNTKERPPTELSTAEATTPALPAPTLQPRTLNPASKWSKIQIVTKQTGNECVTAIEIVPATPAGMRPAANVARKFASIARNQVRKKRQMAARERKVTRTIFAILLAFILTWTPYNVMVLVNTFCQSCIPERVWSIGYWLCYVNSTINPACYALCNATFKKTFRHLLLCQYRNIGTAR

M2 = molecular target: T5, M2 (Homo sapiens, UniProt P08172); test: [3H]-NMS competition binding, M2 CHO membranes; details: concentrations well above those required to fully activate M1
T5 sequence (P08172 1-466): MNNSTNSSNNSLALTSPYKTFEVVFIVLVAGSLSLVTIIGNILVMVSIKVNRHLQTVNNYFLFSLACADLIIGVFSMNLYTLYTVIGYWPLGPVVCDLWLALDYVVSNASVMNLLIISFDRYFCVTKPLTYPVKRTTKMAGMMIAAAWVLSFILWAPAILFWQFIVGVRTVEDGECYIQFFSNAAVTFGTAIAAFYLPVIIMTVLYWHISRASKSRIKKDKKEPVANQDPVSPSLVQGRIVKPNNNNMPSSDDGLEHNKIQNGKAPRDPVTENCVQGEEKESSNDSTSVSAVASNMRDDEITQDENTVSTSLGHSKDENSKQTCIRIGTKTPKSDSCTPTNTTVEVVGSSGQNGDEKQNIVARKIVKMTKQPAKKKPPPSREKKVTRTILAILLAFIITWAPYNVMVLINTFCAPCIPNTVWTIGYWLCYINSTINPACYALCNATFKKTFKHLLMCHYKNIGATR

functional activity at E397V mutant (rM1 E397V): mild reduction in potency and efficacy
agonist activity at M5 (hM5): no activity
functional activity at K392D mutant (rM1 K392D): comparable results to wt rM1
reduction of [3H]-NMS binding to M4 (M4): did not reduce
reduction of [3H]-NMS binding to M2 (M2): did not reduce
SMILES: CCOC(=O)N1CCC(NCCNC(=O)c2ccccc2)CC1 [VU0184670, ethyl 4-(2-benzamidoethylamino)piperidine-1-carboxylate]
